Test results: ChEMBL document CHEMBL3271964, “Synthesis and biological activity of new 2-nitroimidazole derivatives” (J Med Chem, 1978)
≈ marks a conversion by molar mass, not a printed value.

Legend:
Trichomonas vaginalis [1] = assay: Antimicrobial activity against Trichomonas vaginalis infected in po dosed mouse relative to metronidazole; type: functional
Procedure, shortened: (§1)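 Mice infected subcutaneously, then dosed orally. Vehicle depended on compound: suspension in aqueous 0.75% sodium carboxymethylcellulose, DMF-H₂O, DMF-phosphate buffer pH 7.38, or water. ED₅₀ determined, with metronidazole run in parallel. The relative value is ED₅₀ (test) / ED₅₀ (metronidazole).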

[2] = system: Mycoplasmoides gallisepticum; assay: Antimicrobial activity against Mycoplasma gallisepticum S6 Weybridge by broth dilution method; type: functional
[3] = Acute toxicity in po dosed mouse; type: organism-based; settings: in vivo
Procedure, shortened: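 Acute toxicity in mice by the oral route. Compounds were given as suspensions in aqueous 0.5% Methocel 90-HG.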

Trichomonas vaginalis [4] = assay: Antimicrobial activity against Trichomonas vaginalis by broth dilution method; type: functional
[5] = Therapeutic index, ratio of LD50 for po dosed mouse to ED50 for Trichomonas vaginalis infected in po dosed mouse; type: organism-based; settings: in vivo, read-out: Ratio LD50/ED50
Procedure, shortened: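 Ratio of two mouse values, both dosed orally. The LD50 comes from acute toxicity, with compounds suspended in aqueous 0.5% Methocel 90-HG. The ED50 comes from subcutaneous T. vaginalis infection treated orally. The ED50 vehicle varied by compound: suspension in aqueous 0.75% sodium carboxymethylcellulose, DMF-H2O, DMF-phosphate buffer pH 7.38, or H2O.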

Clostridium perfringens = assay: Antimicrobial activity against Clostridium perfringens ISS 30543 by broth dilution method; type: functional
Streptococcus pyogenes = assay: Antimicrobial activity against Streptococcus pyogenes C 203 by microtitre method; type: functional
Staphylococcus aureus = assay: Antimicrobial activity against Staphylococcus aureus Tour by microtitre method; type: functional
Trichomonas vaginalis [6] = assay: Antimicrobial activity against Trichomonas vaginalis infected in po dosed mouse; type: functional; procedure, shortened: as §1
Mus musculus = assay: Toxicity in CF1 mouse assessed as change in sleeping time at 1 mg/kg, po administered 30 mins prior to hexobarbital sodium challenge relative to vehicle-treated control; type: organism-based; design: dose 1 mg/kg, route oral; settings: in vivo, 0.5 h

SMILES | Ratio ED50 (Trichomonas vaginalis [1]) | MIC [2] | LD50 [3] | MIC (Trichomonas vaginalis [4]) | selectivity ratio [5] | MIC (Clostridium perfringens) | MIC (Streptococcus pyogenes) | MIC (Staphylococcus aureus) | ED50 (Trichomonas vaginalis [6]) | Activity (Mus musculus)
Cn1c(C(C)(C)OC(=O)NN)cnc1[N+](=O)[O-] | 0.33 | 25 µg/mL (≈ 103 µM) | 660 mg/kg | 100 µg/mL (≈ 411 µM) | 141 | 3.1 µg/mL (≈ 12.7 µM) | 100 µg/mL (≈ 411 µM) | > 100 µg/mL | 4.67 mg/kg | –
COC(C)(C)c1cnc([N+](=O)[O-])n1C | 0.81 | > 100 µg/mL | 805 mg/kg | 5 µg/mL (≈ 25.1 µM) | 99 | 5 µg/mL (≈ 25.1 µM) | > 100 µg/mL | > 100 µg/mL | 8.12 mg/kg | –
CN(C)CCCN1c2ccccc2Sc2ccc(Cl)cc21.Cl [CHLORPROMAZINE HYDROCHLORIDE] | – | – | – | – | – | – | – | – | – | 57.7%
Cn1c(C(C)(C)OC(=O)Nc2ccccc2)cnc1[N+](=O)[O-] | 2.88 | 25 µg/mL (≈ 82.2 µM) | – | 100 µg/mL (≈ 329 µM) | – | 3.1 µg/mL (≈ 10.2 µM) | > 100 µg/mL | > 100 µg/mL | 28.8 mg/kg | –
Cn1c(C(C)(C)OC(=O)c2ccccc2)cnc1[N+](=O)[O-] | 1.62 | 50 µg/mL (≈ 173 µM) | – | > 100 µg/mL | – | 3.1 µg/mL (≈ 10.7 µM) | 100 µg/mL (≈ 346 µM) | 100 µg/mL (≈ 346 µM) | 16.2 mg/kg | –
O=[N+]([O-])c1cncn1CCN1CCOCC1 [NIMORAZOLE] | 4.66 | > 300 µg/mL | 1530 mg/kg | 12.5 µg/mL (≈ 55.3 µM) | 40 | 0.6 µg/mL (≈ 2.65 µM) | > 300 µg/mL | > 300 µg/mL | 37.9 mg/kg | –
